According to ChEMBL document CHEMBL1131628 (J Med Chem, 1998):
Where “and” joins values, the source holds several entries; their conditions need not be identical. Equal values may be shown once.

Tests used:
Endothelin-1 receptor [1] = molecular target: T1, Endothelin-1 receptor (Rattus norvegicus, UniProt P26684); experiment: Binding affinity for endothelin A receptor by measuring its ability to displace [125I]ET1 from prolactin secreting rat pituitary cells(MMQ); format: cell-based, Pituitary gland cell
T1 sequence (P26684 whole entry): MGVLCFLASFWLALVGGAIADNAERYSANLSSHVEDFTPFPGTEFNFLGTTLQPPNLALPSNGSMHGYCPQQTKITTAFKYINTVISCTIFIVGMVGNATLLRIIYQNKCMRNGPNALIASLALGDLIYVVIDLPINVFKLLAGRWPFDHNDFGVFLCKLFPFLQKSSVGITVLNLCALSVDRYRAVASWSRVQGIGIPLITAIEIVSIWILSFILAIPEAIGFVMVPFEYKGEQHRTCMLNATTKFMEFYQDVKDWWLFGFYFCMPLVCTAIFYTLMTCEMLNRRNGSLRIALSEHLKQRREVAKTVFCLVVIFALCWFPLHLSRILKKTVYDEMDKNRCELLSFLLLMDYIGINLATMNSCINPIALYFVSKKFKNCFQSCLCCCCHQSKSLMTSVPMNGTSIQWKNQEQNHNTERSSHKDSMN

[2] = Pharmacokinetic profile AUC was evaluated in rats; format: ADME, organism-based; set-up: concentration or dose not given beside the values; details: rat, in vivo
Outline: (§1)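 Male Sprague-Dawley rats, n = 4 per group, 10 mg/kg iv (jugular slow bolus) or oral gavage, 10 mg/mL in ethanol–propylene glycol–D5W (20:30:50) with 1 equiv NaOH. Tail-vein plasma taken 0.1 (iv only) to 12 h, assayed by HPLC after extraction. AUC by trapezoidal rule extrapolated to infinity; T1/2 from terminal rate constant; F as oral/iv AUC.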

[3] = Bioavailability in rat; format: ADME, organism-based; details: in vivo; outline: as §1
[4] = Pharmacokinetic profile Cmax was evaluated in rats; format: ADME, organism-based; details: rat, in vivo; outline: as §1
[5] = Pharmacokinetic profile-half life was evaluated in rats upon intravenous administration; format: ADME, organism-based; details: rat, in vivo; outline: as §1
[6] = Pharmacokinetic profile-half life was evaluated in rats upon oral administration; format: ADME, organism-based; details: rat, in vivo; outline: as §1
[7] = molecular target: T2, Endothelin receptor type B (Homo sapiens, UniProt P24530); experiment: Tested for binding affinity for human Endothelin B receptor by measuring its ability to displace [125I]ET-3 from chinese hamster ovary cells(CHO); format: cell-based
T2 sequence (P24530 whole entry): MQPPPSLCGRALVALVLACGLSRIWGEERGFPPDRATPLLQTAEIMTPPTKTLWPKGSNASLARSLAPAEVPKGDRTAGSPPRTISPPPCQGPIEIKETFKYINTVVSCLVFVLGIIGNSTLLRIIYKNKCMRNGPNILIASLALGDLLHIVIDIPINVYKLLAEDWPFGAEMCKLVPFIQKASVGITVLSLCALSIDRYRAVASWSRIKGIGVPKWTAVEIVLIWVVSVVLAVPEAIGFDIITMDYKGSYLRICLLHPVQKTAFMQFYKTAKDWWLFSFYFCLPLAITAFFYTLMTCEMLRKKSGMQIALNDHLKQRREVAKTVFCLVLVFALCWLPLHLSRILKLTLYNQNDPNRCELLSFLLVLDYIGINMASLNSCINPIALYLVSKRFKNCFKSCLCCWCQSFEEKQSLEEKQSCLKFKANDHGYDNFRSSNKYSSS

Endothelin-1 receptor [8] = molecular target: T3, Endothelin-1 receptor (Homo sapiens, UniProt P25101); experiment: Tested for binding affinity for human Endothelin A receptor by measuring its ability to displace [125I]ET1 from chinese hamster ovary cells(CHO); format: cell-based
T3 sequence (P25101 whole entry): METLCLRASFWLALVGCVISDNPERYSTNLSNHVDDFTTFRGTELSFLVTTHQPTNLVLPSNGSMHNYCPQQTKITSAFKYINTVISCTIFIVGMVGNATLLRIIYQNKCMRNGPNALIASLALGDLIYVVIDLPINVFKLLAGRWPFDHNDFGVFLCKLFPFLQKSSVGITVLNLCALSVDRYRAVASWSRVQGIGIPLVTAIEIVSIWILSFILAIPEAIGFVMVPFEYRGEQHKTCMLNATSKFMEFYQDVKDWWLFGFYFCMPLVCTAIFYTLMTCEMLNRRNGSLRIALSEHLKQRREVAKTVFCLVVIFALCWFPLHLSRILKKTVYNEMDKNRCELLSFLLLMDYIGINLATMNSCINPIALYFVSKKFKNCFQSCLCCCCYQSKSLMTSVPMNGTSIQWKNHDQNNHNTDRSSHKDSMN

| SMILES | IC50 (Endothelin-1 receptor [1]) | also measured |
| --- | --- | --- |
| CCCCN(CCCC)C(=O)CN1C[C@H](c2ccc3c(c2)OCO3)[C@@H](C(=O)O)[C@@H]1CCc1cccn1C | 2.5 nM | – |
| CCCCC[C@H]1[C@H](C(=O)O)[C@@H](c2ccc3c(c2)OCO3)CN1CC(=O)N(CCCC)CCCC | 2.5 nM | – |
| CCCCN(CCCC)C(=O)CN1C[C@H](c2ccc3c(c2)OCO3)[C@@H](C(=O)O)[C@@H]1CCC1CCOCC1 | 10 nM | – |
| CCCCN(CCCC)C(=O)CN1C[C@H](c2ccc3c(c2)OCO3)[C@@H](C(=O)O)[C@@H]1CCN1CCCCC1=O | 2 nM | – |
| CCCCN(CCCC)C(=O)CN1C[C@H](c2ccc3c(c2)OCO3)[C@@H](C(=O)O)[C@@H]1CCc1ccccn1 | 0.38 nM and 0.72 nM | AUC [2]: 780 ng·h/mL; bioavailability [3]: 21.1%; Cmax [4]: 580 ng/mL; half-life [5]: 2.8 h; half-life [6]: 8.8 h; IC50 [7]: 32000 nM; IC50 (Endothelin-1 receptor [8]): 0.29 nM |
| C/C=C\C(C)(C)C[C@H]1[C@H](C(=O)O)[C@@H](c2cc(OC)c3c(c2)OCO3)CN1CC(=O)N(CCCC)CCCC | 0.41 nM | AUC [2]: 2090 ng·h/mL; bioavailability [3]: 27.8%; Cmax [4]: 660 ng/mL; half-life [5]: 1.5 h; half-life [6]: 3.94 h; IC50 [7]: 39700 nM; IC50 (Endothelin-1 receptor [8]): 0.29 nM |
| CCCCN(CCCC)C(=O)CN1C[C@H](c2ccc3c(c2)OCO3)[C@@H](C(=O)O)[C@@H]1CCN1CCCC1=O | 0.42 nM | AUC [2]: 9 ng·h/mL; bioavailability [3]: 0.3%; Cmax [4]: 16 ng/mL; half-life [5]: 1.4 h; IC50 [7]: 18000 nM; IC50 (Endothelin-1 receptor [8]): 0.17 nM |
| C=CCCC[C@H]1[C@H](C(=O)O)[C@@H](c2ccc3c(c2)OCO3)CN1CC(=O)N(CCCC)CCCC | 9.9 nM | – |
| CCCCN(CCCC)C(=O)CN1C[C@H](c2ccc3c(c2)OCO3)[C@@H](C(=O)O)[C@@H]1CCn1ccccc1=O | 2.2 nM | – |
| C/C=C(\C)CC[C@H]1[C@H](C(=O)O)[C@@H](c2ccc3c(c2)OCO3)CN1CC(=O)N(CCCC)CCCC | 3.3 nM | – |
| CCCCN(CCCC)C(=O)CN1C[C@H](c2ccc3c(c2)OCO3)[C@@H](C(=O)O)[C@@H]1CC(CCC)CCC | 6 nM | – |
| C/C=C/CC[C@H]1[C@H](C(=O)O)[C@@H](c2ccc3c(c2)OCO3)CN1CC(=O)N(CCCC)CCCC | 4.8 nM | – |
| CCCCN(CCCC)C(=O)CN1C[C@H](c2ccc3c(c2)OCO3)[C@@H](C(=O)O)[C@@H]1CC(C)(C)C1OCCO1 | 1.4 nM | – |
| CCCCN(CCCC)C(=O)CN1C[C@H](c2ccc3c(c2)OCO3)[C@@H](C(=O)O)[C@@H]1CCCCC(F)(F)F | 4 nM | – |
| CCCCN(CCCC)C(=O)CN1C[C@H](c2ccc3c(c2)OCO3)[C@@H](C(=O)O)[C@@H]1CC(C)CCC (some centres not stated) | 3 nM | – |
| CCCCN(CCCC)C(=O)CN1C[C@H](c2ccc3c(c2)OCO3)[C@@H](C(=O)O)[C@@H]1CCC(CC)CC | 22 nM | – |
| CCCCN(CCCC)C(=O)CN1C[C@H](c2ccc3c(c2)OCO3)[C@@H](C(=O)O)[C@@H]1CCC1OCCCO1 | 3.3 nM | – |
| CCCCN(CCCC)C(=O)CN1C[C@H](c2ccc3c(c2)OCO3)[C@@H](C(=O)O)[C@@H]1CCc1ccco1 | 2.7 nM | – |
| CCCCN(CCCC)C(=O)CN1C[C@H](c2ccc3c(c2)OCO3)[C@@H](C(=O)O)[C@@H]1CCc1nc(C)c(C)o1 | 1.05 nM | – |
| CCCCN(CCCC)C(=O)CN1C[C@H](c2ccc3c(c2)OCO3)[C@@H](C(=O)O)[C@@H]1CCC=C(C)C | 1.3 nM | – |
| CCCCN(CCCC)C(=O)CN1C[C@H](c2ccc3c(c2)OCO3)[C@@H](C(=O)O)[C@@H]1CCC1OC(C)C(C)O1 (some centres not stated) | 13 nM | – |
| CCCCN(CCCC)C(=O)CN1C[C@H](c2ccc3c(c2)OCO3)[C@@H](C(=O)O)[C@@H]1CCC1CCCCO1 (some centres not stated) | 1.8 nM | – |
